Among the data in ChEMBL document CHEMBL3784994, “Systematic comparison of the mono-, dimethyl- and trimethyl 3-hydroxy-4(1H)-pyridones - Attempted optimization of the orally active iron chelator, deferiprone” (Eur J Med Chem, 2016) are Activity, logP and Drug metabolism values, retold here.

As a reminder, the logP is a log measure of how a compound divides between an organic and an aqueous phase.

Data set [1] in a line: Binding affinity to iron(3) assessed as pFe3+ values after 10 to 30 mins.
Data set [2] is described as follows: Octanol-water partition coefficient, log P of the compound by shake-flask method. It is filed as physicochemical. The method in brief:
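Shake-flask partition between n-octanol and 25 mM MOPS, pH 7.4, at 25°C. Buffered solution and octanol were mixed at different ratios, stirred vigorously for 15 s, and separated by centrifugation. Aqueous UV absorbance was read before and after partition. P = (A0−A1)Vaq/(A1Vo).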

For data set [3], the system named is Liver microsome. Put plainly: Drug metabolism in human liver microsomes assessed as glucuronidation at 10 uM after 24 hrs by mass spectrophotometry in presence of NADPH and UDPGA. It is filed as ADME. The method in brief: (§1)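 Pooled mixed-gender human liver microsomes (1 mg/mL) with 10 µM hydroxypyridinone in 100 mM PBS, with NADPH and UDPGA systems. Incubated at 37°C for 24 h with gentle shaking, in triplicate; the blank omitted microsomes. Stopped with 4% phosphoric acid and internal standard added, then centrifuged. Cation-exchange SPE, then UPLC–tandem MS on C18 to identify metabolites and quantify % metabolized.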
A general note: Liver microsomes are vesicles of endoplasmic reticulum, rich in cytochrome P450 enzymes.

In data set [4] the test system is Liver microsome. Put plainly: Drug metabolism in human liver microsomes assessed as hydroxylation at 10 uM after 24 hrs by mass spectrophotometry in presence of NADPH and UDPGA. In kind it is ADME. The method in brief:
as §1

Data set [5] is described as follows: Binding affinity to iron(3) assessed as pFe3+ values after 5 mins. The method in brief: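 Spectrophotometric titration of ligand with iron(III) in 0.1 M KCl, using a 50 mm path cuvette. KOH was added in 0.1 pH unit steps. After readings were stable (<0.001 pH unit over 3 s), there was a 5 min equilibration, then the spectrum was recorded. Constants were fitted with pHab. pFe3+ was computed at total Fe3+ 1 µM, total ligand 10 µM, pH 7.4.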

SMILES strings stand for the structures.

Turning to `Cn1cc(O)c(=O)cn1`, in data set [1], the Activity was 17.2. In data set [2], this compound displayed a logP of -0.85.

In the case of `COc1c[nH]ccc1=O`, in data set [2], the logP is -0.85.

As to `Cc1c[nH]cc(O)c1=O`, the logP in data set [2] was -0.59. Further, the Drug metabolism result in data set [3] and in data set [4] was “metabolite_detected” each time. For the same compound, the Activity in data set [5] was determined as 20.1.

`Cc1cn(C)c(C)c(O)c1=O` displayed a logP in data set [2] of -0.51. Further, the Drug metabolism entry in data set [3] is reported as “metabolite_detected”. Also, in data set [5], the Activity turned out to be 19.7.

`Cn1cc(O)c(=O)c(F)c1` displayed a logP in data set [2] of -0.85.

As for `Cc1cn(C)cc(O)c1=O`, the logP in data set [2] was -0.93. In addition, the Drug metabolism result in data set [3] is listed as “metabolite_detected”. Further, the Activity in data set [5] was 20.5.

Compound `Cc1[nH]cc(C)c(=O)c1O` had a logP in data set [2] of -0.13. Further, the Drug metabolism entry in data set [3] was “metabolite_detected”. The Activity in data set [5] was determined as 19.2.

With `COc1c[nH]cc(CN(C)C)c1=O`, the logP in data set [2] is -0.85.

For the compound `Cc1nccc(O)c1O`, the logP in data set [2] is -0.58. The Drug metabolism entry in data set [3] and in data set [4] was “metabolite_detected” throughout. Moreover, the Activity in data set [5] is 20.2.

With `Cc1cc(=O)c(F)c[nH]1`, the logP in data set [2] is -0.51.

Consider `COc1c[nH]cc(C)c1=O`, for which the logP in data set [2] is -0.51.

The compound `Cc1cc(=O)c(O)c[nH]1` had a logP in data set [2] of -0.73. Also, the Activity in data set [5] was found to be 20.1.

Turning to `Cn1ccc(=O)c(O)c1F`, in data set [2], the logP was -0.85.

As to `Cn1ccc(=O)c(O)n1`, the Activity in data set [1] came to 14.8. In addition, the logP in data set [2] is -0.85.

For the compound `Cc1c(O)c(=O)ccn1C` [DEFERIPRONE], the values for the Activity in data set [1] and in data set [5] were 20.6 and 20.7, respectively. Also, the Drug metabolism entry in data set [3] and in data set [4] was “metabolite_detected” throughout.

Regarding `Cc1cc(=O)c(O)cn1C`, the logP in data set [2] is -1.19. In addition, the Drug metabolism result in data set [3] is “metabolite_detected”. Also, the Activity in data set [5] came to 20.4.

The compound `COc1cn(C)cc(C)c1=O` yielded a logP in data set [2] of -0.85.
